Compound activity (PubChem BioAssay)
M4 PAM: positive allosteric modulators of human muscarinic M4 receptor | CHO-K1 hM4/Gqi5, Fluo-8 calcium fluorescence, ACh EC20; 0% = ACh EC20, 100% = maximal ACh | P08173 | activation, % at 3 µM | 0.4% of 360,000 active;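 active = activation above its plate's cutoff, the mean activation of sample wells plus 3 SD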
Target sequence (P08173 whole entry, looked up): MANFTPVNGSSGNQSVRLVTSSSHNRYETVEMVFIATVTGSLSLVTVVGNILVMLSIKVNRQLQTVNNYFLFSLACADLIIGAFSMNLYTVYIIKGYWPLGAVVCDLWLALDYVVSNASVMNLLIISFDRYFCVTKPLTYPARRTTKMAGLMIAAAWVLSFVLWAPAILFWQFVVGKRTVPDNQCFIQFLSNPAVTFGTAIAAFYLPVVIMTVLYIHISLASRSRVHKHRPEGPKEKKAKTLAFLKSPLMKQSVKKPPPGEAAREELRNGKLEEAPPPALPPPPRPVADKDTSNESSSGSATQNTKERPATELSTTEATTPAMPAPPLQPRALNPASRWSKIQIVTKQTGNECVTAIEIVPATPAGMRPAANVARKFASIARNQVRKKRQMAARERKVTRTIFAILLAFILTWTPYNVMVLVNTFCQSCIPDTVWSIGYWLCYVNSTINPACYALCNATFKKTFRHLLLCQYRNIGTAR
OXTR potentiator: potentiates the human oxytocin receptor response | P30559 | AID 2445 | activation, % at 3 µM | CHO-OTR cells, Fluo-8 calcium fluorescence, potentiator mode; 0% = oxytocin EC15, 100% = EC100 | 0.061% of 320,000 active;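 active = activation above that plate's cutoff, the mean activation of tested compounds plus 3 SD, cut at about 6.6% in these data, passing the limit was not always enough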;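 note: 100% uses oxytocin at 75 nM as the full agonist control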
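Dosing: Single dose, 3.0 µM nominal final compound concentration | Material: Human OTR in CHO cells | Technique: Kinetic Fluo-8 calcium fluorescence | Benchmarks: EC15 oxytocin alone as 0%, 75 nM oxytocin as 100% | Probe or stimulus: Oxytocin at about EC15, sub-maximal agonist stimulus | Incubation: Compound 6 min at room temperature before oxytocin, 100 s read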
M4 ag: agonists of human muscarinic M4 receptor (CHRM4) | AID 624127 | P08173 | activation, % at 3 µM | 0.14% of 360,000 active | CHO-K1 hM4/Gqi5, Fluo-8 calcium fluorescence; vehicle 0%, full acetylcholine response 100%;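 active = activation above the run mean over all test wells plus 3 SD, cut at about 32% in these data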;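 note: peak over basal fluorescence ratio per well then scaled between controls; 0% = DMSO wells and 100% = acetylcholine at EC100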
OXTR agonist: human OXTR agonism | 0.32% of 320,000 active | CHO-OTR cells, Fluo-8 calcium fluorescence; normalized: DMSO 0%, oxytocin 100% | activation, % at 3 µM;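 active = activation above the mean of all tested compounds plus 3 SD, cutoff set per screening run, cut at about 20% in these data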;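 note: peak over basal fluorescence ratio from a 100 s FLIPR kinetic read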
CHRM4 antagonist: CHRM4 antagonism in calcium assay. CHO-hM4 cells, ACh EC80, Fluo-8 calcium fluorescence. inhibition, % at 3 µM. 0.73% of 360,000 active. AID 624125;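 active = inhibition above its plate's cutoff, the mean inhibition of sample wells plus 3 SD, cut at about 27% in these data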;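 note: 0% = acetylcholine EC80 with DMSO and 100% = DMSO without agonist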
V1R ag counter: V1a receptor agonism, counter-screen for OXTR agonists | P37288 | CHO-V1R cells, Fluo-8 calcium fluorescence, agonist mode; 0% DMSO, 100% 3 nM vasopressin | activation, % at 3 µM | 0.25% of 320,000 active;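 active = activation above the mean activation of all tested compounds plus 3 SD, per screening run, cut at about 20% in these data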;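 note: signal is peak over basal fluorescence ratio across a 100 second FLIPR read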
OXTR pot cf: confirmation of human oxytocin receptor potentiators; shares compounds with OXTR potentiator; CHO-OTR cells, Fluo-8 calcium fluorescence, potentiation; scaled from low-dose to maximal oxytocin; activation, % at 3 µM; 180 tested, under 10 active; AID 434985;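 active = mean percent activation over triplicates above a cutoff set from solvent-only control plates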;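 note: compounds tested in the presence of an EC15 dose of oxytocin; 0% = EC15 oxytocin with DMSO and 100% = EC100 oxytocin with DMSO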
V1R ag confirm: human V1a receptor agonism, confirmation; shares compounds with V1R ag counter; CHO-V1R cells, Fluo-8 calcium fluorescence, agonist; activation, % at 3 µM; 20% of 180 active; AID 434964;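 active = average activation exceeds primary screen hit cutoff, cut at about 21% in these data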;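 note: peak over basal fluorescence ratio during a 100 s FLIPR read; 0% = DMSO only wells and 100% = 3 nM vasopressin wells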
OXTR ag counter: counter-screen for V1a receptor agonists: oxytocin receptor agonists | shares compounds with V1R ag counter | 10% of 180 active | CHO-OTR cells, Fluo-8 calcium fluorescence, agonist | activation, % at 3 µM;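 active = mean activation over three repeats above the cutoff from the earlier oxytocin receptor agonist screen, cut at about 20% in these data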;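 note: peak over minimum fluorescence ratio within a 100 second FLIPR read; 0% = DMSO only wells and 100% = oxytocin high control wells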
An asterisk follows results filed as active; · = no result given. An excerpt weighted towards active compounds, which were near 1.5% of everything screened.

SMILES	M4 PAM	OXTR potentiator	M4 ag	OXTR agonist	CHRM4 antagonist	V1R ag counter	V1R ag confirm	OXTR ag counter	others
COCCOc1ccc(C(F)(F)F)cc1NC(=O)c1ccccc1	12	14*	0	-2	-2	-1	·	·	OXTR pot cf=-2
COc1ccccc1NC(=O)C(C)OC(=O)CCNS(=O)(=O)c1ccc(C)c(C)c1 (stereo unspecified)	2	-8	5	-2	-13	-2	·	·
Oc1ccc(Br)cc1C=Nc1ccc2c3c(cccc13)CC2	-8	-8	8	12	24	24*	0	-1
Cc1cccc(C(=O)OCC(=O)Nc2c(C)nn(-c3ccccc3)c2C)c1O	-8	-9	15	0	-5	2	·	·
Cc1cc(C)c(C)c(S(=O)(=O)N2CCN(C(=O)c3ccccn3)CC2)c1C	-1	-4	5	-1	-7	2	·	·
COc1ccccc1CNCc1ccc(OC)c2ccccc12	-14	-14	8	1	-8	2	·	·
CC(OC(=O)/C(C#N)=C/c1ccc(N(C)C)cc1)C(=O)N(C)Cc1ccccc1 (stereo unspecified)	-13	-17	19	18	6	30*	32*	19
CCN(CC(=O)Nc1c(F)cccc1F)C(=O)/C=C/c1ccc2ccccc2n1	-3	21*	2	0	9	0	·	·	OXTR pot cf=-5
O=c1c2cc(F)ccc2sn1-c1ccc(F)cc1	-8	-10	17	18	7	14	·	·
CCSC1=N/C(=C\C=C2/Oc3ccccc3N2CC)C(=O)S1	-3	-7	2	11	-8	23*	21*	13
CCOc1ccc(-c2c(C(=O)N/N=C/c3ccc(Cl)cc3)nnn2-c2nonc2N)cc1	3	23*	8	7	-12	11	·	·	OXTR pot cf=11*
COc1ccc(/C=C\C(=O)O[C@@H]2C(O)C(O[C@@H]3OC(C)[C@H](O[C@@H]4OCC(O[C@H]5O[C@H](CO)[C@@H](O)C(O)C5O)C(O)C4O)C(O)C3O)[C@H](OC(=O)[C@]34CCC(C)(C)C[C@@H]3C3=CCC5[C@@]6(C)CC(O)C(O[C@@H]7OC(CO)C(O)[C@H](O)[C@H]7O)[C@@](C)(C(=O)O)C6CC[C@@]5(C)[C@]3(CO)CC4)O[C@H]2C)cc1 (stereo partly specified)	-14	-7	147*	6	79*	73*	79*	44*
Cc1ccc(S(=O)(=O)NCC(=O)N/N=C/c2ccc(Cl)cc2)cc1	3	8	0	-2	5	22*	-1	-1
CCC(C)(C)c1ccc(OCCCC[n+]2cccc(C)c2C)c(C(C)(C)CC)c1	-16	-14	9	17	62*	31*	7	3
Cc1cc(C(=O)N2CCN(CCc3ccccc3)CC2)no1	-16	10*	8	1	9	0	·	·	OXTR pot cf=-2
Cc1ccc(C)c(S(=O)(=O)N2CCN(C(=O)CCC(=O)NCc3ccc(Cl)cc3Cl)CC2)c1	10	·	4	·	-4	·	·	·
COc1ccc(C(=O)N2CCCC(c3nc(-c4ccc(OC)c(OC)c4)no3)C2)c(OC)c1 (stereo unspecified)	-4	-8	3	0	-1	0	·	·
COc1ccc(C(=O)Nc2ccc(N3CCN(C)CC3)cc2)cc1[N+](=O)[O-]	2	5	1	2	12	-1	·	·
Cc1ccc(C(=O)NNC(=O)c2ccccc2O)cc1S(=O)(=O)N1CCCCC1	0	-9	5	0	8	3	·	·
Cc1cc(Cl)c(S(=O)(=O)N2CC(C)OC(C)C2)cc1OCC(N)=O (stereo unspecified)	-3	-4	1	1	10	0	·	·
Cc1c(NC(=O)c2ccc3ncccc3c2)c(=O)n(-c2ccccc2)n1C	1	-15	0	0	2	-1	·	·
CCn1c(=O)c(C(=O)NNC(=O)c2ccccc2Br)c(O)c2ccccc21	-2	-12	2	11	9	47*	1	1
CCOc1ccc(C(=O)N2CCc3ccccc32)cc1	-3	12*	-1	-2	4	-1	·	·	OXTR pot cf=0
CC(Oc1ccc2ccc(=O)oc2c1)C(=O)N1CCOCC1 (stereo unspecified)	2	0	1	0	0	21*	0	0
CC(=O)c1cccc(NC(=O)/C(=C\c2cccnc2)NC(=O)c2ccc(C)cc2)c1	4	-1	3	-1	-10	-1	·	·
SMILES	M4 PAM	OXTR potentiator	M4 ag	OXTR agonist	CHRM4 antagonist	V1R ag counter	V1R ag confirm	OXTR ag counter	others
O=C(Nc1cccc(S(=O)(=O)N2CCCC2)c1)[C@@H]1O[C@H](CO)[C@@H](O)[C@H]1O	9	·	1	·	-5	·	·	·
COc1ccc(-c2nc(CN3CCC(C(=O)NC4CCCC4)CC3)c(C)o2)cc1OC	-3	16*	0	0	7	0	·	·	OXTR pot cf=-4
CS(=O)(=O)c1ccc(Cl)c(NC(=O)COC(=O)CCc2c[nH]c3ccccc23)c1	-5	-19	18	9	1	28*	3	4
CCOC(=O)c1ccc(S(=O)(=O)N2CCNCC2)cc1	16	13*	0	1	-6	6	·	·	OXTR pot cf=-4
COC(=O)C1CC(Cl)CN1c1ncc(C(F)(F)F)cc1Cl (stereo unspecified)	0	16*	-1	-3	-2	-1	·	·	OXTR pot cf=-2
O=C(COC(=O)COc1ccc(Cl)cc1)Nc1ncc(Br)s1	11	·	4	·	-22	·	·	·
CCc1nc2ccc(C(=O)N(C)CCCN(C)C)cn2c1N(C)CCCc1ccccc1	-11	·	1	·	1	·	·	·
COC(=O)[C@H](Cc1c[nH]c2ccccc12)NC(=O)Cc1c[nH]c2ccccc12	-6	-20	12	12	2	21*	3	1
Cc1ccc(-c2c(C(=O)N/N=C/c3ccco3)nnn2-c2nonc2N)cc1	2	-10	7	9	1	28*	8	11
COc1ccc(C2C=C(c3ccc(C)cc3)Nc3ncnn32)cc1 (stereo unspecified)	3	·	-1	·	-10	·	·	·
COc1ccc(-c2ccc(C3C(C#N)=C(N)Oc4n[nH]c(C)c43)o2)cc1 (stereo unspecified)	-2	-10	3	5	2	24*	6	6
c1ccc(CN2CCC3CC2c2cc(N4CCOCC4)ccc23)cc1 (stereo unspecified)	2	·	0	·	-6	·	·	·
O=C(O)c1ccc(N2C(=O)CC(SC(=NCc3ccc4c(c3)OCO4)Nc3ccccc3)C2=O)cc1 (stereo unspecified)	-8	-5	0	-1	3	-1	·	·
NNc1ccc([N+](=O)[O-])c2[nH][nH]c(=O)c12	10	·	-1	·	-6	·	·	·
COc1cc(OC)cc(-c2c(-c3cccs3)c3cc(-c4ccc(C(N)=O)cc4)ccc3n2C)c1	14	13*	2	3	-1	2	·	·	OXTR pot cf=-5
